Common to all, as to format: functional
The test system of assay [1] is Enterocloster clostridioformis. Put plainly: Antimicrobial activity against Clostridium clostridioforme isolated from intra-abdominal infection and pelvic inflammatory disease patients after 48 hrs by agar dilution method. A digest of the protocol:
(§1)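 CLSI agar dilution on brucella blood agar supplemented with laked sheep blood, hemin and vitamin K. Inocula of about 1 × 10^5 CFU/spot were applied by Steers replicator, and plates were incubated 48 h at 35°C in an anaerobic glove box. MIC was the concentration giving marked growth reduction versus the anaerobic control plate. QC strains were included each run, and β-lactamase was detected by Cefinase disk.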
A general note: In agar dilution the substance is mixed into plates at graded concentrations.

Assay [2] concerns Anaerococcus tetradius. The assay can be described thus: Antimicrobial activity against Anaerococcus tetradius isolated from intra-abdominal infection and pelvic inflammatory disease patients after 48 hrs by agar dilution method. An outline of the steps: as §1
Assay [3] concerns Prevotella corporis. Put plainly: Antimicrobial activity against beta lactamase-positive Prevotella corporis isolated from intra-abdominal infection and pelvic inflammatory disease patients after 48 hrs by agar dilution method. A digest of the protocol:
as §1

Assay [4] concerns Bacteroides thetaiotaomicron. Put plainly: Bactericidal activity against beta lactamase-positive Bacteroides thetaiotaomicron isolated from intra-abdominal infection and pelvic inflammatory disease patients assessed as bacterial killing at MIC after 48 hrs by time kill analysis. An outline of the steps:
(§2)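 Macrodilution time-kill in prereduced brucella broth with 5% laked horse blood, hemin 5 μg/ml and vitamin K1 1 μg/ml, at final inoculum 10^6–10^7 CFU/ml. […] Viable counts were taken at 6, 12, 24 and 48 h on plates incubated 48 h anaerobically. 99.9% kill was taken as bactericidal.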

For assay [5], the system named is Clostridium perfringens. The assay can be described thus: Bactericidal activity against Clostridium perfringens isolated from intra-abdominal infection and pelvic inflammatory disease patients assessed as bacterial killing at MIC after 48 hrs by time kill analysis. A digest of the protocol:
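Time-kill in prereduced brucella broth with 5% laked horse blood cells, hemin and vitamin K1. […] Viable counts taken at 6, 12, 24 and 48 h, plates incubated 48 h anaerobically. Kill scored as 90%, 99% or 99.9%; 99.9% defines bactericidal.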

In assay [6] the test system is Clostridioides difficile. Put plainly: Bactericidal activity against Clostridium difficile isolated from intra-abdominal infection and pelvic inflammatory disease patients assessed as bacterial killing at MIC after 48 hrs by time kill analysis. An outline of the steps:
as §2

The test system of assay [7] is Bacteroides fragilis. The assay can be described thus: Bactericidal activity against beta lactamase-positive Bacteroides fragilis isolated from intra-abdominal infection and pelvic inflammatory disease patients assessed as bacterial killing at MIC after 48 hrs by time kill analysis. An outline of the steps:
as §2

The test system of assay [8] is Finegoldia magna. The assay can be described thus: Bactericidal activity against beta lactamase-positive Finegoldia magna isolated from intra-abdominal infection and pelvic inflammatory disease patients assessed as bacterial killing at MIC after 48 hrs by time kill analysis. A digest of the protocol:
(§3)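 Anaerobic macrodilution time-kill. Inoculum from brucella blood plates, prepared and diluted in prereduced brucella broth inside the anaerobe chamber. Final 10^6 to 10^7 CFU/ml in prereduced brucella broth with 5% laked horse blood cells, 5 μg/ml hemin and 1 μg/ml vitamin K1. […] Shaken at 35°C for 48 h. Viable counts taken at 6, 12, 24 and 48 h. 99.9% kill taken as bactericidal.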

In assay [9] the test system is Prevotella intermedia. The assay can be described thus: Bactericidal activity against beta lactamase-positive Prevotella intermedia isolated from intra-abdominal infection and pelvic inflammatory disease patients assessed as bacterial killing at MIC after 48 hrs by time kill analysis. An outline of the steps: as §3
For assay [10], the system named is Fusobacterium nucleatum. Put plainly: Bactericidal activity against beta lactamase-positive Fusobacterium nucleatum isolated from intra-abdominal infection and pelvic inflammatory disease patients assessed as bacterial killing at MIC after 48 hrs by time kill analysis. An outline of the steps:
as §3

SMILES strings stand for the structures. Converted amounts (≈) assume the structure as drawn.

As usually defined, the MIC is the lowest concentration found to suppress growth. The term MIC50 denotes an inhibitory concentration at the 50% level, which refers to growth in some studies and to a panel of isolates in others. A higher MIC50 goes with lower susceptibility. For orientation: MIC90 means an inhibitory concentration at the 90% level, which refers to growth in some studies and to a panel of isolates in others. As to `C[C@@H](O)[C@H]1C(=O)N2C(C(=O)O)=C(S[C@@H]3CN[C@H](C(=O)Nc4cccc(C(=O)O)c4)C3)[C@H](C)[C@H]12`, the MIC in [1] was 1 µg/mL (≈ 2.1 µM). In addition, in assay [2], it took 0.06 µg/mL (≈ 0.126 µM) to inhibit growth (MIC) and the MIC50 was determined as 0.06 µg/mL (≈ 0.126 µM). Also, in [3], the MIC50 was found to be 0.03 µg/mL (≈ 0.0631 µM) and the MIC90 worked out at 0.06 µg/mL (≈ 0.126 µM).

`C[C@@H](O)[C@H]1C(=O)N2C(C(=O)O)=C(S[C@@H]3CN[C@H](CNS(N)(=O)=O)C3)[C@H](C)[C@H]12` [DORIPENEM]: the Activity in assay [4], in assay [5], in assay [6], in [7], in [8] and in assay [9] was 99% throughout. The Activity in assay [10] is 99%. Besides, the MIC in [1] was determined as 1 µg/mL (≈ 2.38 µM); in assay [3] it was 0.03 µg/mL (≈ 0.0713 µM). Besides, the MIC50 in assay [2] and in [3] was 0.03 µg/mL (≈ 0.0713 µM) in each case. This compound had an MIC90 in [3] of 0.06 µg/mL (≈ 0.143 µM).

On to `C[C@@H](O)[C@H]1C(=O)N2C(C(=O)O)=C(SCCNC=N)C[C@H]12` [IMIPENEM ANHYDROUS], for which the Activity in assay [4], in [5], in assay [6], in assay [7], in assay [8] and in assay [9] was 99% throughout. Moreover, the Activity in [10] was found to be 99%. This compound also yielded an MIC in assay [1] of 2 µg/mL (≈ 6.68 µM). Moreover, the MIC50 in assay [2] and in assay [3] was 0.03 µg/mL (≈ 0.1 µM) throughout. Further, in assay [3], the MIC90 was determined as 0.06 µg/mL (≈ 0.2 µM).

In the case of `C[C@@H](O)[C@H]1C(=O)N2C(C(=O)O)=C(S[C@@H]3CN[C@H](C(=O)N(C)C)C3)[C@H](C)[C@H]12` [MEROPENEM], the MIC in [1] stood at 1 µg/mL (≈ 2.61 µM). Further, in assay [2], it took 0.03 µg/mL (≈ 0.0782 µM) to inhibit growth (MIC) and the MIC50 was 0.03 µg/mL (≈ 0.0782 µM). In addition, in [3], the MIC50 amounted to 0.03 µg/mL (≈ 0.0782 µM) and the MIC90 was 0.06 µg/mL (≈ 0.156 µM).

Values taken from ChEMBL document CHEMBL1151448, “Comparative antianaerobic activities of doripenem determined by MIC and time-kill analysis” (2008).
